Laboratory results taken from ChEMBL document CHEMBL3400137, “Glycyrrhizic acid derivatives as influenza A/H1N1 virus inhibitors” (Bioorg Med Chem Lett, 2015).

Experiments:
[1] = Selectivity index, CTD50 for MDCK cells to EC50 for influenza A virus (A/California/07/09(H1N1)) pdm09 infected in MDCK cells; format: toxicity, cell-based; conditions: dog; for selectivity ratio: read-out: Selectivity Index; for Selectivity Index: mdck
[2] = Antiviral activity against influenza A virus (A/California/07/09(H1N1)) pdm09 infected in MDCK cells assessed as decrease in virus titer by hemagglutination assay in presence of 1% suspension of chicken erythrocytes; format: functional, Influenza A virus (A/California/07/2009(H1N1)); conditions: read-out: CD50 (the source's name)
In short: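 MDCK cells were pre-treated for 1 h at 37 °C with serial twofold compound dilutions in MEM containing 2 mM arginine, 2 mM glutamine and 2 μg/mL trypsin, then infected. Untreated infected cells served as control. Virus yield in the supernatant was read by end-point dilution hemagglutination. ED50 was the concentration giving a two-fold drop in virus production versus control. Values are means.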

[3] = test system: MDCK; assay: Cytotoxicity against MDCK cells assessed as reduction in cell viability after 48 hrs by MTT assay; format: cell-based, Canis lupus familiaris
In short: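 Compounds were taken from 5 mg/mL DMSO stocks and diluted twofold in MEM. They were applied to washed, serum-free MDCK monolayers (grown in MEM with 5% fetal calf serum) for 48 h at 37 °C. Cells were then PBS-washed and given 0.5 mg/mL MTT for 60 min at 37 °C in 5% CO2. Formazan was dissolved in DMSO and read at 535 nm. CTD50 was estimated from these readings. Values are means.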

Structure (SMILES) | selectivity ratio [1] | CC50 ([2]; Influenza A virus, pdm09, MDCK) [µM] | EC50 [3] [µM] | Selectivity Index [1] | CC50 [2] [µM]
COC(=O)C[C@H](NC(=O)[C@H]1O[C@@H](O[C@H]2[C@H](O[C@H]3CC[C@]4(C)[C@H]5C(=O)C=C6[C@H]7C[C@@](C)(C(=O)O)CC[C@]7(C)CC[C@@]6(C)[C@]5(C)CC[C@H]4C3(C)C)O[C@H](C(=O)N[C@@H](CC(=O)OC)C(=O)OC)[C@@H](O)[C@@H]2O)[C@H](O)[C@@H](O)[C@@H]1O)C(=O)OC | 4 | 38 |  |  | 
COC(=O)[C@@H](NC(=O)[C@H]1O[C@@H](O[C@H]2[C@H](O[C@H]3CC[C@]4(C)[C@H]5C(=O)C=C6[C@@H]7C[C@@](C)(C(=O)O)CC[C@]7(C)CC[C@@]6(C)[C@]5(C)CC[C@H]4C3(C)C)O[C@H](C(=O)N[C@H](C(=O)OC)C(C)C)[C@@H](O)[C@@H]2O)[C@H](O)[C@@H](O)[C@@H]1O)C(C)C | 5 | 29.1 |  |  | 
CC[C@H](C)[C@H](NC(=O)[C@H]1O[C@@H](O[C@H]2[C@H](O[C@H]3CC[C@]4(C)[C@H]5C(=O)C=C6[C@@H]7C[C@@](C)(C(=O)N[C@H](C(=O)OC)[C@@H](C)CC)CC[C@]7(C)CC[C@@]6(C)[C@]5(C)CC[C@H]4C3(C)C)O[C@H](C(=O)N[C@H](C(=O)OC)[C@@H](C)CC)[C@@H](O)[C@@H]2O)[C@H](O)[C@@H](O)[C@@H]1O)C(=O)OC | 6 | 16.4 |  |  | 
COC(=O)C[C@H](NC(=O)[C@H]1O[C@@H](O[C@H]2[C@H](O[C@H]3CC[C@]4(C)[C@H]5C(=O)C=C6[C@H]7C[C@@](C)(C(=O)O)CC[C@]7(C)CC[C@@]6(C)[C@]5(C)CC[C@H]4C3(C)C)O[C@H](C(=O)N[C@@H](CC(=O)OC)C(=O)O)[C@@H](O)[C@@H]2O)[C@H](O)[C@@H](O)[C@@H]1O)C(=O)O | 12 | 58.3 |  |  | 
COC(=O)[C@H](Cc1ccccc1)NC(=O)[C@H]1O[C@@H](O[C@H]2[C@H](O[C@H]3CC[C@]4(C)[C@H]5C(=O)C=C6[C@@H]7C[C@@](C)(C(=O)N[C@@H](Cc8ccccc8)C(=O)OC)CC[C@]7(C)CC[C@@]6(C)[C@]5(C)CC[C@H]4C3(C)C)O[C@H](C(=O)N[C@@H](Cc3ccccc3)C(=O)OC)[C@@H](O)[C@@H]2O)[C@H](O)[C@@H](O)[C@@H]1O | 28 | 133 |  |  | 
CC1(C)[C@@H](O[C@@H]2O[C@H](C(=O)N[C@@H](CSCc3ccccc3)C(=O)O)[C@@H](O)[C@H](O)[C@H]2O[C@@H]2O[C@H](C(=O)N[C@@H](CSCc3ccccc3)C(=O)O)[C@@H](O)[C@H](O)[C@H]2O)CC[C@]2(C)[C@H]3C(=O)C=C4[C@@H]5C[C@@](C)(C(=O)O)CC[C@]5(C)CC[C@@]4(C)[C@]3(C)CC[C@@H]12 | 71 | 248 |  |  | 
CC1(C)[C@@H](O[C@@H]2O[C@H](C(=O)N[C@@H](CCCCNC(=O)OCc3ccccc3)C(=O)O)[C@@H](O)[C@H](O)[C@H]2O[C@@H]2O[C@H](C(=O)N[C@@H](CCCCNC(=O)OCc3ccccc3)C(=O)O)[C@@H](O)[C@H](O)[C@H]2O)CC[C@]2(C)[C@H]3C(=O)C=C4[C@@H]5C[C@@](C)(C(=O)O)CC[C@]5(C)CC[C@@]4(C)[C@]3(C)CC[C@@H]12 | 3 | 155 |  |  | 
COC(=O)[C@H](Cc1ccc(O)cc1)NC(=O)[C@H]1O[C@@H](O[C@H]2[C@H](O[C@H]3CC[C@]4(C)[C@H]5C(=O)C=C6[C@@H]7C[C@@](C)(C(=O)N[C@@H](Cc8ccc(O)cc8)C(=O)OC)CC[C@]7(C)CC[C@@]6(C)[C@]5(C)CC[C@H]4C3(C)C)O[C@H](C(=O)N[C@@H](Cc3ccc(O)cc3)C(=O)OC)[C@@H](O)[C@@H]2O)[C@H](O)[C@@H](O)[C@@H]1O | 18 | 160 |  |  | 
CC1(C)[C@@H](OC2O[C@H](C(=O)O)[C@@H](O)[C@H](O)[C@H]2O[C@@H]2O[C@H](C(=O)O)[C@@H](O)[C@H](O)[C@H]2O)CC[C@]2(C)[C@H]3C(=O)C=C4C5C[C@@](C)(C(=O)O)CC[C@]5(C)CC[C@@]4(C)[C@]3(C)CC[C@@H]12 (single isomer, unassigned) [GLYCYRRHIZIN] |  |  | 15.2 | 3 | 47.5
COC(=O)[C@H](Cc1ccccc1)NC(=O)[C@H]1O[C@@H](O[C@H]2[C@H](O[C@H]3CC[C@]4(C)[C@H]5C(=O)C=C6[C@@H]7C[C@@](C)(C(=O)O)CC[C@]7(C)CC[C@@]6(C)[C@]5(C)CC[C@H]4C3(C)C)O[C@H](C(=O)N[C@@H](Cc3ccccc3)C(=O)OC)[C@@H](O)[C@@H]2O)[C@H](O)[C@@H](O)[C@@H]1O | 61 | 262 |  |  | 
COC(=O)C[C@H](NC(=O)[C@H]1O[C@@H](O[C@H]2[C@H](O[C@H]3CC[C@]4(C)[C@H]5C(=O)C=C6[C@@H]7C[C@@](C)(C(=O)O)CC[C@]7(C)CC[C@@]6(C)[C@]5(C)CC[C@H]4C3(C)C)O[C@H](C(=O)N[C@@H](CC(=O)OC)C(=O)OC)[C@@H](O)[C@@H]2O)[C@H](O)[C@@H](O)[C@@H]1O)C(=O)OC | 1 | 37.3 |  |  | 
CC1(C)[C@@H](O[C@@H]2O[C@H](C(=O)O)[C@@H](O)[C@H](O)[C@H]2O[C@@H]2O[C@H](C(=O)O)[C@@H](O)[C@H](O)[C@H]2O)CC[C@]2(C)C3=CC=C4[C@@H]5C[C@@](C)(C(=O)O)CC[C@]5(C)CC[C@@]4(C)[C@]3(C)CC[C@@H]12 | 10 | 21.4 |  |  | 
CC1(C)[C@@H](O[C@@H]2O[C@H](C(=O)N[C@@H]3O[C@H](CO)[C@@H](O)[C@H](O)[C@H]3O)[C@@H](O)[C@H](O)[C@H]2O[C@@H]2O[C@H](C(=O)N[C@@H]3O[C@H](CO)[C@@H](O)[C@H](O)[C@H]3O)[C@@H](O)[C@H](O)[C@H]2O)CC[C@]2(C)[C@H]3C(=O)C=C4[C@@H]5C[C@@](C)(C(=O)O)CC[C@]5(C)CC[C@@]4(C)[C@]3(C)CC[C@@H]12 | 36 | 259 |  |  | 
COC(=O)[C@@]1(C)CC[C@]2(C)CC[C@]3(C)C(=CC(=O)[C@@H]4[C@@]5(C)CC[C@H](O[C@@H]6O[C@H](CO)[C@@H](O)[C@H](O)[C@H]6O[C@@H]6O[C@H](CO)[C@@H](O)[C@H](O)[C@H]6O)C(C)(C)[C@@H]5CC[C@]43C)[C@@H]2C1 | 5 | 371 |  |  | 
CC(N)C12CC3CC(CC(C3)C1)C2 (stereo not drawn) [RIMANTADINE] | 5 | 334 |  |  | 
COC(=O)[C@H](Cc1c[nH]cn1)NC(=O)[C@H]1O[C@@H](O[C@H]2[C@H](O[C@H]3CC[C@]4(C)[C@H]5C(=O)C=C6[C@@H]7C[C@@](C)(C(=O)O)CC[C@]7(C)CC[C@@]6(C)[C@]5(C)CC[C@H]4C3(C)C)O[C@H](C(=O)N[C@@H](Cc3c[nH]cn3)C(=O)OC)[C@@H](O)[C@@H]2O)[C@H](O)[C@@H](O)[C@@H]1O | 15 | 298 |  |  | 
COC(=O)[C@H](Cc1ccc(O)cc1)NC(=O)[C@H]1O[C@@H](O[C@H]2[C@H](O[C@H]3CC[C@]4(C)[C@H]5C(=O)C=C6[C@@H]7C[C@@](C)(C(=O)O)CC[C@]7(C)CC[C@@]6(C)[C@]5(C)CC[C@H]4C3(C)C)O[C@H](C(=O)N[C@@H](Cc3ccc(O)cc3)C(=O)OC)[C@@H](O)[C@@H]2O)[C@H](O)[C@@H](O)[C@@H]1O | 38 | 255 |  |  | 
CC1(C)[C@@H](O[C@H]2O[C@H](C(=O)O)[C@@H](O)[C@H](O)[C@H]2O[C@@H]2O[C@H](C(=O)O)[C@@H](O)[C@H](O)[C@H]2O)CC[C@]2(C)[C@H]3C(=O)C=C4[C@@H]5C[C@@](C)(C(=O)O)CC[C@]5(C)CC[C@@]4(C)[C@]3(C)CC[C@@H]12 [GLYCYRRHIZIN] |  |  | 365 | 1 | 365
